Source: ChEMBL document CHEMBL5674880 (PLoS One, 2018)

How the values were obtained:
Format in all cases: functional, cell-based
639-V = assay: Antiproliferative activity against human 639-V cells after 10 days; details: 240 h
Method in brief: (§1)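 Tested as part of a 240-line cancer cell panel (Eurofins Oncopanel); all lines were mycoplasma-negative and STR-verified. Cells were exposed to a compound concentration series in 2D culture for 10 days. The highest concentration was 10 μM or 25 μM, depending on the inhibitor. Antiproliferative IC50 was derived from the mean of three biological replicates.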

647-V = assay: Antiproliferative activity against human 647-V cells after 10 days; details: 240 h
Method in brief: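 Tested in the Eurofins Oncopanel of about 240 cancer cell lines, all mycoplasma-negative and STR-verified. Cells were exposed to compound for 10 days in 2D culture, and a proliferative IC50 was derived from the concentration series. The highest concentration tested was 10 μM in the SMYD2 inhibitor screen and 25 μM in the SMYD3 inhibitor screen. Values are means of three biological replicates.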

786-0 = assay: Antiproliferative activity against human 786-0 cells after 10 days; details: 786-0, 240 h; method in brief: as §1
A-427 = assay: Antiproliferative activity against human A-427 cells after 10 days; details: A-427, 240 h; method in brief: as §1
A498 = assay: Antiproliferative activity against human A498 cells after 10 days; details: A498, 240 h; method in brief: as §1
A549 = assay: Antiproliferative activity against human A549 cells after 10 days; details: A549, 240 h; method in brief: as §1
AN3-CA = assay: Antiproliferative activity against human AN3-CA cells after 10 days; details: 240 h; method in brief: as §1
BT-20 = assay: Antiproliferative activity against human BT-20 cells after 10 days; details: BT-20, 240 h; method in brief: as §1
[1] = Antiproliferative activity against human C32TG cells after 10 days; details: 240 h; method in brief: as §1
[2] = Antiproliferative activity against human C4-1 cells after 10 days; details: C4-1, 240 h; method in brief: as §1
CAKI-2 = assay: Antiproliferative activity against human CAKI-2 cells after 10 days; details: CAKI-2, 240 h; method in brief: as §1
CFPAC-1 = assay: Antiproliferative activity against human CFPAC-1 cells after 10 days; details: CFPAC-1, 240 h; method in brief: as §1
DK-MG = assay: Antiproliferative activity against human DK-MG cells after 10 days; details: 240 h
Method in brief: (§2)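 10-day 2D proliferation screen of a broad cancer cell panel (about 240 lines, Eurofins Oncopanel). All lines were mycoplasma negative and STR verified. Compounds were dosed up to a top concentration of 10 μM or 25 μM, depending on the inhibitor. Anti-proliferative IC50 values are the average of three biological replicates.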

DoTc2-4510 = assay: Antiproliferative activity against human DoTc2-4510 cells after 10 days; details: DoTc2-4510, 240 h; method in brief: as §2
HEL 92.1.7 = assay: Antiproliferative activity against human HEL 92.1.7 cells after 10 days; details: HEL 92.1.7, 240 h; method in brief: as §2
HT-1080 = assay: Antiproliferative activity against human HT-1080 cells after 10 days; details: HT-1080, 240 h; method in brief: as §2
HT-1376 = assay: Antiproliferative activity against human HT-1376 cells after 10 days; details: HT-1376, 240 h; method in brief: as §2
HT-3 = assay: Antiproliferative activity against human HT-3 cells after 10 days; details: HT-3, 240 h; method in brief: as §2
J82 = assay: Antiproliferative activity against human J82 cells after 10 days; details: J82, 240 h
Method in brief: (§3)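 Broad cancer cell line panel (Eurofins Oncopanel, about 240 lines; mycoplasma negative, STR verified) grown in 2D culture and exposed to compound in a 10-day proliferation assay. The top concentration was 10 μM for the SMYD2 inhibitor series and 25 μM for the SMYD3 inhibitor. The proliferative IC50 is taken from concentration-response data, each value the mean of three biological replicates.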

K562 = assay: Antiproliferative activity against human K562 cells after 10 days; details: K562, 240 h; method in brief: as §3
MEG-01 = assay: Antiproliferative activity against human MEG-01 cells after 10 days; details: MEG-01, 240 h; method in brief: as §3
NCI-H292 = assay: Antiproliferative activity against human NCI-H292 cells after 10 days; details: NCI-H292, 240 h; method in brief: as §3
PANC-1 = assay: Antiproliferative activity against human PANC-1 cells after 10 days; details: PANC-1, 240 h; method in brief: as §3
SK-LMS-1 = assay: Antiproliferative activity against human SK-LMS-1 cells after 10 days; details: SK-LMS-1, 240 h
SW1088 = assay: Antiproliferative activity against human SW1088 cells after 10 days; details: SW1088, 240 h
SW837 = assay: Antiproliferative activity against human SW837 cells after 10 days; details: SW837, 240 h
SW872 = assay: Antiproliferative activity against human SW872 cells after 10 days; details: SW872, 240 h
U138-MG = assay: Antiproliferative activity against human U138-MG cells after 10 days; details: 240 h
C32 = assay: Antiproliferative activity against human C32 cells after 10 days; details: C32, 240 h
C-4-II = assay: Antiproliferative activity against human C-4-II cells after 10 days; details: 240 h
CCRF-CEM = assay: Antiproliferative activity against human CCRF-CEM cells after 10 days; details: 240 h
COLO-829 = assay: Antiproliferative activity against human COLO-829 cells after 10 days; details: COLO-829, 240 h
DBTRG-05MG = assay: Antiproliferative activity against human DBTRG-05MG cells after 10 days; details: 240 h
Detroit 562 = assay: Antiproliferative activity against human Detroit 562 cells after 10 days; details: Detroit 562, 240 h
H4 = assay: Antiproliferative activity against human H4 cells after 10 days; details: H4, 240 h
HLE = assay: Antiproliferative activity against human HLE cells after 10 days; details: 240 h
MDA-MB-468 = assay: Antiproliferative activity against human MDA-MB-468 cells after 10 days; details: MDA-MB-468, 240 h
MX1 = assay: Antiproliferative activity against human MX1 cells after 10 days; details: MX1, 240 h
NCI-H460 = assay: Antiproliferative activity against human NCI-H460 cells after 10 days; details: NCI-H460, 240 h
SK-MEL-28 = assay: Antiproliferative activity against human SK-MEL-28 cells after 10 days; details: SK-MEL-28, 240 h
SK-N-AS = assay: Antiproliferative activity against human SK-N-AS cells after 10 days; details: 240 h
SR = assay: Antiproliferative activity against human SR cells after 10 days; details: 240 h

SMILES: Cc1cn(CCN2CCN(c3ccccc3-c3cc(C#N)cc(C(=O)NCCCN4CCCC4)c3)CC2)c2ccccc12
- IC50 (639-V): 1.14 µM
- IC50 (647-V): 1.48 µM
- IC50 (786-0): 2.1 µM
- IC50 (A-427): 1.34 µM
- IC50 (A498): 2.01 µM
- IC50 (A549): 3.39 µM
- IC50 (AN3-CA): 2.42 µM
- IC50 (BT-20): 3.35 µM
- IC50 [1]: 2.36 µM
- IC50 [2]: 2.06 µM
- IC50 (CAKI-2): 1.22 µM
- IC50 (CFPAC-1): 1.48 µM
- IC50 (DK-MG): 6.42 µM
- IC50 (DoTc2-4510): 1.07 µM
- IC50 (HEL 92.1.7): 3.53 µM
- IC50 (HT-1080): 1.98 µM
- IC50 (HT-1376): 2.35 µM
- IC50 (HT-3): 3.27 µM
- IC50 (J82): 3.15 µM
- IC50 (K562): 3.21 µM
- IC50 (MEG-01): 1.28 µM
- IC50 (NCI-H292): 2.69 µM
- IC50 (PANC-1): 2.87 µM
- IC50 (SK-LMS-1): 2.41 µM
- IC50 (SW1088): 1.18 µM
- IC50 (SW837): 3.69 µM
- IC50 (SW872): 2.53 µM
- IC50 (U138-MG): 4.54 µM

SMILES: O=C(NC1CN(Cc2cnn(Cc3ccccc3)c2)C1)c1cn(C2CC2)nn1
- IC50 (639-V): > 10 µM
- IC50 (647-V): > 10 µM
- IC50 (786-0): > 10 µM
- IC50 (A-427): > 10 µM
- IC50 (A498): > 10 µM
- IC50 (A549): > 10 µM
- IC50 (AN3-CA): > 10 µM
- IC50 (BT-20): > 10 µM
- IC50 (C32): > 10 µM
- IC50 [1]: > 10 µM
- IC50 [2]: > 10 µM
- IC50 (C-4-II): > 10 µM
- IC50 (CAKI-2): > 10 µM
- IC50 (CCRF-CEM): > 10 µM
- IC50 (CFPAC-1): > 10 µM
- IC50 (COLO-829): 5.73 µM
- IC50 (DBTRG-05MG): > 10 µM
- IC50 (Detroit 562): > 10 µM
- IC50 (DK-MG): > 10 µM
- IC50 (DoTc2-4510): > 10 µM
- IC50 (H4): > 10 µM
- IC50 (HEL 92.1.7): > 10 µM
- IC50 (HLE): > 10 µM
- IC50 (HT-1080): > 10 µM
- IC50 (HT-1376): > 10 µM
- IC50 (HT-3): > 10 µM
- IC50 (J82): > 10 µM
- IC50 (K562): > 10 µM
- IC50 (MDA-MB-468): > 10 µM
- IC50 (MEG-01): > 10 µM
- IC50 (MX1): > 10 µM
- IC50 (NCI-H292): > 10 µM
- IC50 (NCI-H460): > 10 µM
- IC50 (PANC-1): > 10 µM
- IC50 (SK-LMS-1): > 10 µM
- IC50 (SK-MEL-28): > 10 µM
- IC50 (SK-N-AS): > 10 µM
- IC50 (SR): > 10 µM
- IC50 (SW1088): > 10 µM
- IC50 (SW837): > 10 µM
- IC50 (SW872): > 10 µM
- IC50 (U138-MG): > 10 µM
